Laboratory results from ChEMBL document CHEMBL1287772, “Synthesis and structure-activity relationship of tetrahydropyrazolopyrimidine derivatives--a novel structural class of potent calcium-sensing receptor antagonists” (Bioorg Med Chem, 2010).
pIC50: −log10 of the molar value.

Legend:
[1] = target: T1, Extracellular calcium-sensing receptor (Homo sapiens, UniProt P41180); assay: Antagonist activity at CaSR expressed in CHO cells assessed as [35S]-GTPgammaS binding by scintillation counting; format: functional, cell-based
T1 sequence (P41180 whole entry): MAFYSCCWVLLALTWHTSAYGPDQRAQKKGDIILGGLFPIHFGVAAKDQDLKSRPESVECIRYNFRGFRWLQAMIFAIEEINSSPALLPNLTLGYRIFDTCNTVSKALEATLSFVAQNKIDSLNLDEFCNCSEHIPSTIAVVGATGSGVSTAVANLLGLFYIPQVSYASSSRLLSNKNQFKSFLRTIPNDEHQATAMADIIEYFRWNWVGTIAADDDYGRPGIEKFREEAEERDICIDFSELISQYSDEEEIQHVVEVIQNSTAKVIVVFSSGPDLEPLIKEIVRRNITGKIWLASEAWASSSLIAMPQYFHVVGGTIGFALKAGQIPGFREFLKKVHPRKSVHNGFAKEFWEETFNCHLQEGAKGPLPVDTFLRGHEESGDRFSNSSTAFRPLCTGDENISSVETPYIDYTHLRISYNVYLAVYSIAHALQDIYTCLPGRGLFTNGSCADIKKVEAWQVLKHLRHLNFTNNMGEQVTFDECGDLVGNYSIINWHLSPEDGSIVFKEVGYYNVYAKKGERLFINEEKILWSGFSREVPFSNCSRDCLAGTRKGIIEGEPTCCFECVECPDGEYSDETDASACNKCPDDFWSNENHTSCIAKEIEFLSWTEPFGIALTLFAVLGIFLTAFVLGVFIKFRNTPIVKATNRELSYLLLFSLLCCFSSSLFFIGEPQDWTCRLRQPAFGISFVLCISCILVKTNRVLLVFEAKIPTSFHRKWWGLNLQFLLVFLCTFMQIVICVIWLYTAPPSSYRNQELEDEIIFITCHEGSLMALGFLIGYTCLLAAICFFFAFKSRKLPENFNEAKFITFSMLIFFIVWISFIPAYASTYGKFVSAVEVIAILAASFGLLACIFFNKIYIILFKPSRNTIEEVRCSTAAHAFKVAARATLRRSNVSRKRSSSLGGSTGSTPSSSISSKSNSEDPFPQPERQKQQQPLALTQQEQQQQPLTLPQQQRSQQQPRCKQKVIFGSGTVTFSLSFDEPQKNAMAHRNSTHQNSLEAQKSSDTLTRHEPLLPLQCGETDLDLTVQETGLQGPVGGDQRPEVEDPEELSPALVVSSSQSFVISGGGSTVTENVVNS

[2] = Tmax in Crl:CD(SD) rat at 10 mg/kg, po administered with solubilized reagent; format: ADME, organism-based; design: dose 10 mg/kg, route oral; settings: in vivo
Procedure, shortened: (§1)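 Nonfasted male rats, 8 weeks old, n = 3, single oral dose 10 mg/kg. Blood sampled at 0.25, 0.5, 1, 2, 4, 8 and 24 h and spun to plasma. Plasma deproteinized with acetonitrile, supernatant diluted in 0.01 mol/L ammonium acetate, re-centrifuged, assayed by HPLC. Mean ± SD reported.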

[3] = Mean residence time in Crl:CD(SD) rat at 10 mg/kg, po administered with solubilized reagent; format: ADME, organism-based; design: dose 10 mg/kg, route oral; settings: in vivo; procedure, shortened: as §1
[4] = AUC in Crl:CD(SD) rat at 10 mg/kg, po administered with 0.5% methylcellulose suspension; format: ADME, organism-based; design: dose 10 mg/kg, route oral; settings: in vivo; procedure, shortened: as §1
[5] = AUC in Crl:CD(SD) rat at 10 mg/kg, po administered with solubilized reagent; format: ADME, organism-based; design: dose 10 mg/kg, route oral; settings: plasma; procedure, shortened: as §1
[6] = Cmax in Crl:CD(SD) rat at 10 mg/kg, po administered with solubilized reagent; format: ADME, organism-based; design: dose 10 mg/kg, route oral; settings: in vivo; procedure, shortened: as §1
[7] = Mean residence time in Crl:CD(SD) rat at 10 mg/kg, po administered with 0.5% methylcellulose suspension; format: ADME, organism-based; design: dose 10 mg/kg, route oral; settings: in vivo; procedure, shortened: as §1
[8] = Cmax in Crl:CD(SD) rat at 10 mg/kg, po administered with 0.5% methylcellulose suspension; format: ADME, organism-based; design: dose 10 mg/kg, route oral; settings: in vivo; procedure, shortened: as §1
[9] = Tmax in Crl:CD(SD) rat at 10 mg/kg, po administered with 0.5% methylcellulose suspension; format: ADME, organism-based; design: dose 10 mg/kg, route oral; settings: in vivo; procedure, shortened: as §1

**Q.** With `O=C(NC12CC3CC(CC(C3)C1)C2)c1cnn2c1N[C@H](c1ccccc1)C[C@@H]2C(F)(F)F` as the compound, how does the pIC50 [1] read?
**A.** 7.40

**Q.** With `O=C(OC12CC3CC(CC(C3)C1)C2)c1cnn2c1N[C@H](c1ccccc1)C[C@@H]2C(F)(F)F` as the compound, how does the pIC50 [1] read?
**A.** 7.01

**Q.** With `CN1c2c(C(=O)NC34CC5CC(CC(C5)C3)C4)cnn2[C@@H](C(F)(F)F)C[C@H]1c1ccccc1` as the compound, how does the pIC50 [1] read?
**A.** < 5.00

**Q.** With `O=C(Nc1cnn2c1N[C@H](c1ccccc1)C[C@@H]2C(F)(F)F)C12CC3CC(CC(C3)C1)C2` as the compound, how does the pIC50 [1] read?
**A.** < 5.00

**Q.** With `FC(F)(F)[C@H]1C[C@@H](c2ccccc2)Nc2c(CNC34CC5CC(CC(C5)C3)C4)cnn21` as the compound, how does the pIC50 [1] read?
**A.** < 5.00

**Q.** With `O=C(NC12CC3CC(CC(C3)C1)C2)c1cnn2c1N[C@H](c1ccccc1Cl)C[C@@H]2C(F)(F)F` as the compound, how does the pIC50 [1] read?
**A.** 6.96

**Q.** With `O=C(NC12CC3CC(CC(C3)C1)C2)c1cnn2c1N[C@H](c1cccc(Cl)c1)C[C@@H]2C(F)(F)F` as the compound, how does the pIC50 [1] read?
**A.** 6.49

**Q.** With `O=C(NC12CC3CC(CC(C3)C1)C2)c1cnn2c1N[C@H](c1ccc(Cl)cc1)C[C@@H]2C(F)(F)F` as the compound, how does the pIC50 [1] read?
**A.** < 5.00

**Q.** With `COc1ccc([C@@H]2C[C@H](C(F)(F)F)n3ncc(C(=O)NC45CC6CC(CC(C6)C4)C5)c3N2)cc1` as the compound, how does the pIC50 [1] read?
**A.** < 5.00

**Q.** With `CCc1ccc([C@@H]2C[C@H](C(F)(F)F)n3ncc(C(=O)NC45CC6CC(CC(C6)C4)C5)c3N2)cc1` as the compound, how does the pIC50 [1] read?
**A.** < 5.00

**Q.** With `O=C(NC12CC3CC(CC(C3)C1)C2)c1cnn2c1N[C@H](c1ccco1)C[C@@H]2C(F)(F)F` as the compound, how does the pIC50 [1] read?
**A.** 6.40

**Q.** With `O=C(NC12CC3CC(CC(C3)C1)C2)c1cnn2c1N[C@H](c1cccnc1)C[C@@H]2C(F)(F)F` as the compound, how does the pIC50 [1] read?
**A.** < 5.00

**Q.** With `CC(C)(C)[C@@H]1C[C@H](C(F)(F)F)n2ncc(C(=O)NC34CC5CC(CC(C5)C3)C4)c2N1` as the compound, how does the pIC50 [1] read?
**A.** < 5.00

**Q.** With `O=C(NC12CC3CC(CC(C3)C1)C2)c1cnn2c1N[C@H](c1ccccc1)C[C@@H]2c1ccccc1` as the compound, how does the pIC50 [1] read?
**A.** 6.15

**Q.** With `C[C@H]1C[C@@H](c2ccccc2)Nc2c(C(=O)NC34CC5CC(CC(C5)C3)C4)cnn21` as the compound, how does the pIC50 [1] read?
**A.** 7.12

**Q.** With `C[C@@H]1C[C@H](c2ccccc2)n2ncc(C(=O)NC34CC5CC(CC(C5)C3)C4)c2N1` as the compound, how does the pIC50 [1] read?
**A.** < 5.00

**Q.** With `O=C(NC12CC3CC(CC(C3)C1)C2)c1cnn2c1NCC[C@@H]2C(F)(F)F` as the compound, how does the pIC50 [1] read?
**A.** < 5.00

**Q.** With `O=C(NC12CC3CC(CC(C3)C1)C2)c1cnn2c1N[C@H](c1ccccc1)CC2` as the compound, how does the pIC50 [1] read?
**A.** 5.28

**Q.** What does the source list for `CC1(C)C[C@@H](c2ccccc2)Nc2c(C(=O)NC34CC5CC(CC(C5)C3)C4)cnn21`?
**A.** Tmax [2]: 0.67 h; MRT [3]: 4.48 h; AUC [4]: 591 ng·h/mL; pIC50 [1]: 8.00; AUC [5]: 1270 ng·h/mL; Cmax [6]: 237 ng/mL; MRT [7]: 4.65 h; Cmax [8]: 64 ng/mL; Tmax [9]: 1.3 h

**Q.** With `CC1(C)C=C(c2ccccc2)Nc2c(C(=O)NC34CC5CC(CC(C5)C3)C4)cnn21` as the compound, how does the pIC50 [1] read?
**A.** 6.24

**Q.** With `O=C(NC12CC3CC(CC(C3)C1)C2)c1cnn2c(C(F)(F)F)cc(-c3ccccc3)nc12` as the compound, how does the pIC50 [1] read?
**A.** < 5.00
